The values below come from PubChem BioAssay.

Assay [1] is described as follows: inhibitors of TNFa-induced NFkB p65 translocation, primary screen, imaging, HUVEC, MLSMR starter and 10KST1 sets (AID 438;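 active means inhibition above 20% together with a positive visual image hit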;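 further: compound added about 3h40 before a 20 min TNFalpha stimulation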;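 on inhibition: signal is the nuclear over cytoplasmic p65 intensity ratio per well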). Particulars: HUVEC TNFa-induced p65 nuclear translocation; cell count: measured here: nuclei count (cytotoxicity indicator), at 2.08 µM; inhibition: at 2 µM, stronger effect = higher value, 0% TNFa-plus-vehicle, 100% no-TNFa wells.
Assay [2] can be described thus: endothelial E-selectin expression blockers – imaging, HUVEC, immunofluorescence, MLSMR starter and 10KST1 sets, primary screen (AID 487;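 active means visually confirmed hit in the image check and inhibition above 20%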;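 on inhibition: signal is fraction of cell area covered by stained E-selectin grains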;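 on nuclei count: 100% = median nuclei count of all wells on the same plate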). Particulars: HUVEC TNFalpha-induced E-selectin immunofluorescence imaging, at 2 µM; inhibition: stronger effect = higher value; nuclei count: measured here: cell number, toxicity.
Assay [3] can be described thus: Primary imaging screen for DUSP6 inhibitors that restore phospho-Erk in transfected HeLa cells, chemical complementation (AID 609).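 On inhibition: phospho-Erk level distribution per well compared with pooled transfected vehicle control wells.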 The following applies: HeLa MKP-3 transfected, phospho-Erk imaging KS statistic, at 10 µM, cells stimulated with TPA for 15 min.
Assay [4] addresses Dual specificity protein phosphatase 6 (Homo sapiens) (UniProt Q16828). Described as above. Particulars: HeLa MKP-3 transfected, phospho-Erk imaging KS statistic; at 10 µM; stronger effect = higher value; cells stimulated with TPA for 15 min.
Assay [5] has as its target Voltage-gated potassium channel subunit beta-2 (Rattus norvegicus) (UniProt P62483). In words: inhibitors of rat Kvbeta2 reductase activity – biochemical, NADPH fluorescence, primary screen (AID 622;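 active means fluorescence slope higher than the sample average by over 3 SD, cut at about -0.22 in these data, passing the limit was not always enough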;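 further: slope of raw intensity against log time taken from 70 to 1610 s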). The following applies: recombinant KvBeta, 4-cyanobenzaldehyde reduction, at 10 µM, stronger effect = higher value.
The target is the same in assay [6]. In words: enhancers of rat Kvbeta2 NADPH turnover – biochemical, NADPH fluorescence, primary screen (AID 623;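 active means NADPH fluorescence slope more negative than the mean of all samples by about 3 SD, 99.7% confidence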;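 further: fluorescence intensity change per second fitted from 20 to 320 s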). The following applies: Recombinant KvBeta, NADPH fluorescence decrease slope, 10 min; at 10 µM; stronger effect = lower value.
Assay [7] addresses Muscarinic acetylcholine receptor M4 (Homo sapiens) (UniProt P08173). In words: M4-linked GIRK flux change, two-sided – cell-based, HEK293 M4/GIRK, thallium flux, BTC-AM, M4 allosteric agonist project, primary screen (AID 625;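 active means fluorescence slope after compound addition differing from the mean of all tested samples at 99.7% confidence, mostly higher but some lower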;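 further: thallium influx through GIRK channels coupled to M4 in HEK293 cells with BTC-AM dye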). The following applies: at 10 µM, actives lie on both sides. The method in brief: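 Assay system: HEK293 cells with M4 receptor and GIRK channels / Controls: carbachol and DMSO controls / Schedule: 1 h dye loading, 2 min kinetic read / Technique: kinetic fluorescence with BTC-AM dye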

Assay [8] is described as follows: inhibitors of larval lipid processing in zebrafish, primary screen, whole organism, PED6 fluorescence, gall bladder and intestine (AID 686;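 active means a full or partial loss of lipid-probe fluorescence in the fish gall bladder, intestine or both, judged by eye; inactive means no fluorescence loss, or compound toxic to the fish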;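 further: signal comes from phospholipase A2 cleavage of quenched PED6 carried via bile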). The following applies: Zebrafish larvae PED6 lipid processing, fluorescence scoring; screened at 20 µM (by protocol). The method in brief: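 Doses: 20 µM single dose. Test system: live zebrafish larvae aged 5-7 days, whole organism. Quantity: five larvae per well. Measured by: By-eye fluorescence microscopy. Reagent: ingested quenched lipid PED6 at 100 nM. Read-out: visual per-well fluorescence inhibition score. Times: overnight exposure of larvae to compound plus PED6.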

Assay [9] is described as follows: loss of swimming-algae plug formation – whole organism, Chlamydomonas reinhardtii, WT vs cilia-less mutant, absorbance, 96-well, primary screen (AID 463189;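 active means inhibition at or above 50% relative to wild type and mutant plate controls; inactive means inhibition below 50%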;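 further: 0% = wild type cc124 cells in DMSO and 100% = ciliumless bld1 mutant cells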). The following applies: Chlamydomonas reinhardtii gravitaxis, OD600 absorbance, 2 days; at 10 µM; stronger effect = higher value.
Where [10] appears, read: measured here: cell density z-score.
The mark [11] stands for this setting: measured here: nuclear c-Myc green intensity z-score.
[12] abbreviates: measured here: nuclear pErk red intensity z-score, stronger effect = higher value.

Calls of active or inactive are those of the source.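 How the source made its calls, unless noted: active means compounds giving at least 50% inhibition in the cell-based MKP-3 phosphatase rescue imaging test; inactive means the rest.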

Sequence of Voltage-gated potassium channel subunit beta-2 (Rattus norvegicus) (P62483 whole entry, looked up): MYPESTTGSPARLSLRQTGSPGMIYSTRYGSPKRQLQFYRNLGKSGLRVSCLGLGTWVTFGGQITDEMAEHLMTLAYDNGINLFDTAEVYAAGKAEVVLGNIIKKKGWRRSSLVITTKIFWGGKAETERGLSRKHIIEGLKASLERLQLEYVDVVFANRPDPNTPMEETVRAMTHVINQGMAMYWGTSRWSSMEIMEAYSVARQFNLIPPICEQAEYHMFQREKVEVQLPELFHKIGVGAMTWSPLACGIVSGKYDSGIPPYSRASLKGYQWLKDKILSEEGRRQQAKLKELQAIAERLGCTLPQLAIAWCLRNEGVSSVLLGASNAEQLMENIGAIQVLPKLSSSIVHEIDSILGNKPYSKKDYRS
Sequence of Dual specificity protein phosphatase 6 (Homo sapiens) (Q16828 whole entry, looked up): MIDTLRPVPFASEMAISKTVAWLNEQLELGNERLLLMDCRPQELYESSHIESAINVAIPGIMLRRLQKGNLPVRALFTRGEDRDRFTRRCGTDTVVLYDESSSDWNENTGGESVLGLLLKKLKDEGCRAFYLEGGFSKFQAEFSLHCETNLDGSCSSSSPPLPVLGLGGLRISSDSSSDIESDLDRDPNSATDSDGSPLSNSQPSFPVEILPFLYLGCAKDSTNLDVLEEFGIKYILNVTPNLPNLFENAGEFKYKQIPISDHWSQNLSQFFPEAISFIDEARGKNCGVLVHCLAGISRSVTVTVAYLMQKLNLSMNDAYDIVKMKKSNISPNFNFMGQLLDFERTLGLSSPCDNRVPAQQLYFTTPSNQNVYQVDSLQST
Sequence of Muscarinic acetylcholine receptor M4 (Homo sapiens) (P08173 whole entry, looked up): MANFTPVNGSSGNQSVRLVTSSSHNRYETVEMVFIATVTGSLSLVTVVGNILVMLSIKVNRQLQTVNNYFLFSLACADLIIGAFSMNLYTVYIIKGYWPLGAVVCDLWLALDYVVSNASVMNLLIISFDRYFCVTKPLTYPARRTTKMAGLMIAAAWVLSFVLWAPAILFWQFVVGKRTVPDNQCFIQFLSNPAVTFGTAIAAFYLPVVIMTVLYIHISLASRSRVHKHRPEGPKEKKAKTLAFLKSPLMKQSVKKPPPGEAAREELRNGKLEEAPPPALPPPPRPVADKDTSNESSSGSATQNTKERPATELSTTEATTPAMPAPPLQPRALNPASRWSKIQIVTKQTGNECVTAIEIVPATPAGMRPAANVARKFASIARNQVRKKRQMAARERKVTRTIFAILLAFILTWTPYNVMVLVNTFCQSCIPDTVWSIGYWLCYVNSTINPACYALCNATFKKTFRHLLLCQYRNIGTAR

Usually inhibition stands for the relative decrease from the control value, in per cent. For the molecule `CC(=O)NCC(=O)OCN1C(=O)c2ccccc2C1=O`, the cell count in assay [1] is 520. Also, the inhibition in [1] is -8.8% (inactive); in assay [2] it was -105% (inactive); in [4] it was 15.9% (inactive); in assay [9], 20% (inactive). In addition, the nuclei count in [2] is 154%. In addition, the values for the z-score in assay [3] (setting [10]), in assay [3] (setting [11]) and in [3] (setting [12]) were 0.466, -1.64 and -0.405, respectively. The fluorescence slope in assay [5] is -0.376 (inactive); in assay [7], 0.00573 (inactive). Further, in [6], the NADPH fluorescence slope is 7.5e-06 (inactive). In addition, the outcome in [8] was inactive.
In the case of `CCC(=O)Nc1ccc(-c2nnc(SCC(=O)NCC3CCCO3)n2C)cc1` (stereo unspecified), the cell count in [1] came to 656. For the same molecule, the inhibition is -4.5% (inactive) in assay [1], 10.4% (inactive) in assay [2], -2.09% (inactive) in [4] and -4.35% (inactive) in assay [9]. Further, in [2], the nuclei count was 160%. Also, the results for the z-score in [3] (setting [10]), in assay [3] (setting [11]) and in [3] (setting [12]) were -0.113, 1.6 and 0.412, respectively. Further, the fluorescence slope was -0.5 (inactive) in assay [5] and 0.0052 (inactive) in assay [7]. Also, the NADPH fluorescence slope in assay [6] is -5.7e-05 (inactive). The outcome in assay [8] was inactive.
`Clc1ccc(-n2ncc3c(NCc4cccs4)ncnc32)cc1`: the cell count in assay [1] is 615. The inhibition in assay [1] was -9.4% (inactive); in [2], -52.5% (inactive); in assay [4], 11.4% (inactive); in [9] it was 42.7% (inactive). Further, the nuclei count in assay [2] is 125%. Also, the values for the z-score in assay [3] (setting [10]), in assay [3] (setting [11]) and in assay [3] (setting [12]) were 0.539, 0.108 and 0.0803, respectively. For the same molecule, the fluorescence slope in assay [5] was -0.385 (inactive); in assay [7], 0.00704 (inactive). Moreover, the NADPH fluorescence slope in assay [6] is -2.1e-05 (inactive). For the same molecule, the molecule was called inactive in [8].
As for `CCSc1nnc(NC(NC(=O)c2ccco2)(C(F)(F)F)C(F)(F)F)s1`, the cell count in assay [1] was 608. The inhibition is -7.3% (inactive) in [1], -13.8% (inactive) in assay [2], -7.67% (inactive) in assay [4] and -9.53% (inactive) in assay [9]. This molecule came in with a nuclei count in assay [2] of 91.9%. Moreover, the z-score in assay [3] (setting [10]) was -1.05; in assay [3] (setting [11]), -0.75; in assay [3] (setting [12]) it was -0.312. Besides, the fluorescence slope in [5] is -0.483 (inactive); in assay [7] it was 0.00455 (inactive). Further, the NADPH fluorescence slope in assay [6] was -3.9e-05 (inactive). Besides, the outcome in assay [8] was inactive.
Consider `Cc1nn(CC(N)=O)c(=O)c2ccccc12`, for which the cell count in [1] amounted to 579. The inhibition in assay [1] was -2.9% (inactive); in assay [2], -62.8% (inactive); in assay [4], 10.9% (inactive); in assay [9], -4.61% (inactive). Also, the nuclei count in assay [2] was found to be 142%. For the same molecule, the z-score was 2.22 in [3] (setting [10]), -0.838 in [3] (setting [11]) and 0.00121 in assay [3] (setting [12]). The fluorescence slope is -0.485 (inactive) in assay [5] and 0.00427 (inactive) in [7]. Further, in assay [6], the NADPH fluorescence slope was -0.00011 (inactive). The molecule was classed as inactive in [8].
For the molecule `CCCSc1nc(O)c(C2OC(=O)c3c2ccc(OC)c3OC)c(=O)n1C` (stereo unspecified), the cell count in [1] worked out at 560. The inhibition in assay [1] was -1.3% (inactive); in assay [2] it was 29.6% (inactive); in assay [4], 7.93% (inactive); in assay [9], 12.4% (inactive). This molecule also registered a nuclei count in [2] of 143%. Besides, the z-score in assay [3] (setting [10]) is 0.566; in [3] (setting [11]), -0.178; in [3] (setting [12]) it was 0.157. The fluorescence slope in [5] is -0.415 (inactive); in [7] it was 0.00648 (inactive). Also, in assay [6], the NADPH fluorescence slope is -3.7e-05 (inactive). Further, the outcome in assay [8] was inactive.
For `CCC(CC)n1[nH]c(=O)cc1N`, the cell count in [1] worked out at 392. In addition, the inhibition in assay [1] was -15.4% (inactive); in [2] it was -166% (inactive); in assay [4], 7.73% (inactive); in assay [9] it was 7.67% (inactive). This molecule returned a nuclei count in [2] of 144%. Also, the z-score in [3] (setting [10]) was 2; in assay [3] (setting [11]) it was -1.52; in assay [3] (setting [12]), -0.418. Also, the values for the fluorescence slope in assay [5] and in assay [7] were -0.46 (inactive) and 0.0051 (inactive), respectively. In addition, in assay [6], the NADPH fluorescence slope is -9.4e-05 (inactive). Further, in assay [8], the outcome was inactive.
